52 compounds from ChEMBL document CHEMBL1124955, “2-substituted-1-naphthols as potent 5-lipoxygenase inhibitors with topical antiinflammatory activity” (J Med Chem, 1990) can be followed below.

Assay [1] has as its target T1, Polyunsaturated fatty acid 5-lipoxygenase (Rattus norvegicus, UniProt P12527).
T1 sequence (P12527 whole entry): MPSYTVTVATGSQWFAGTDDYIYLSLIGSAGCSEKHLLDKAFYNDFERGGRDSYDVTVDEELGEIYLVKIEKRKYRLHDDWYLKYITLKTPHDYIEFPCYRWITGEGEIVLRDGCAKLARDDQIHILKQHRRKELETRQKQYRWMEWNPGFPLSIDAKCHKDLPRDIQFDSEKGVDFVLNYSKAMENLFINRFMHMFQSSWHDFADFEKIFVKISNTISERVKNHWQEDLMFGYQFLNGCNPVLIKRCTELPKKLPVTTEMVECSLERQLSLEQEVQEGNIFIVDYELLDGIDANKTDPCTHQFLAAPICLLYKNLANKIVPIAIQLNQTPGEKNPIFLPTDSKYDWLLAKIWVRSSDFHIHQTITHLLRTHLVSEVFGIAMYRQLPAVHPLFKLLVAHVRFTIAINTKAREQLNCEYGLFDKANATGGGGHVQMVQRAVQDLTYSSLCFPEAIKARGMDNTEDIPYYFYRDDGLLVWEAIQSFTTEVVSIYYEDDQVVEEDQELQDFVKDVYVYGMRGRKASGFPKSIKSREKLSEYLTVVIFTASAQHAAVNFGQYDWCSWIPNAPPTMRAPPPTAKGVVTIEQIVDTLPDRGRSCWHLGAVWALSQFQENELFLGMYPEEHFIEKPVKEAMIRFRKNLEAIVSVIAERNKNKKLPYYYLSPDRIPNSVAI
Nature of the assay: Ability to inhibit 5-lipoxygenase by using a crude preparation of the cytosolic enzyme from the rat basophilic leukemia (RBL-1) cell line. The assay is classed as cell-based. The gist of the method: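 Crude cytosolic enzyme (supernatant) from RBL-1 cells, amount giving net 3300–3800 dpm 5-HETE (9–20 μg cell protein/assay). Enzyme is preincubated 5 min at 37 °C, pH 7.0, with compound (in 5% DMSO/Tris pH 8.5) in phosphate buffer with EDTA, gelatin, glutathione, CaCl2 and 0.012 mM indomethacin. Reaction is started with 0.042 mM final [14C]arachidonic acid and stopped by freezing after 2 min.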

For assay [2], the system named is Mus musculus. Nature of the assay: Percentage inhibition of the mouse arachidonic acid induced ear edema assay (AA) at a dose of 100 ug/ear. In kind it is functional. The gist of the method: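 Groups of 10 male CF1 mice (18–20 g). Compound in acetone is applied topically to both ears just before 1 mg arachidonic acid in acetone is applied to one ear; the other ear serves as control. Mice are killed 60 min later and 6-mm ear punches weighed; swelling is the weight difference. %Inhibition = [(C−T)/C]×100, with Student's t test.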

For assay [3], the target named is T2, Cyclooxygenase (Bos taurus, UniProt O62664+O62698).
T2 sequence (O62664 whole entry): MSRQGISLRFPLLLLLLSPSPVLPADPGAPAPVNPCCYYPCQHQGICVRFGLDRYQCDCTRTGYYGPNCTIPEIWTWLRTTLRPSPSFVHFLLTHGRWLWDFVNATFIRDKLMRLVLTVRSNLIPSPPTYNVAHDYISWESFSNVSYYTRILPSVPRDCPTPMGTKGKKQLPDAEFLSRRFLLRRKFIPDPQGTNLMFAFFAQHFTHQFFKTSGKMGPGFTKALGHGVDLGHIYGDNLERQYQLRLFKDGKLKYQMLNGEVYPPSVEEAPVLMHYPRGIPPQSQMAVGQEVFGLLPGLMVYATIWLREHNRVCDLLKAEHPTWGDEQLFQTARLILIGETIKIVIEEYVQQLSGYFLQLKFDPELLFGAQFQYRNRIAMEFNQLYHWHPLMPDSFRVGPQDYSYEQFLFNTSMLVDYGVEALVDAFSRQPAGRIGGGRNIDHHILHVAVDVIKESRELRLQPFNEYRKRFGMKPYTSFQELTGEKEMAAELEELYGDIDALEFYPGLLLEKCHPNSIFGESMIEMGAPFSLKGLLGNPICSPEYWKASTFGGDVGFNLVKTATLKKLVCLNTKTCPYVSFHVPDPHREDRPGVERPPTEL
T2 sequence (O62698 whole entry): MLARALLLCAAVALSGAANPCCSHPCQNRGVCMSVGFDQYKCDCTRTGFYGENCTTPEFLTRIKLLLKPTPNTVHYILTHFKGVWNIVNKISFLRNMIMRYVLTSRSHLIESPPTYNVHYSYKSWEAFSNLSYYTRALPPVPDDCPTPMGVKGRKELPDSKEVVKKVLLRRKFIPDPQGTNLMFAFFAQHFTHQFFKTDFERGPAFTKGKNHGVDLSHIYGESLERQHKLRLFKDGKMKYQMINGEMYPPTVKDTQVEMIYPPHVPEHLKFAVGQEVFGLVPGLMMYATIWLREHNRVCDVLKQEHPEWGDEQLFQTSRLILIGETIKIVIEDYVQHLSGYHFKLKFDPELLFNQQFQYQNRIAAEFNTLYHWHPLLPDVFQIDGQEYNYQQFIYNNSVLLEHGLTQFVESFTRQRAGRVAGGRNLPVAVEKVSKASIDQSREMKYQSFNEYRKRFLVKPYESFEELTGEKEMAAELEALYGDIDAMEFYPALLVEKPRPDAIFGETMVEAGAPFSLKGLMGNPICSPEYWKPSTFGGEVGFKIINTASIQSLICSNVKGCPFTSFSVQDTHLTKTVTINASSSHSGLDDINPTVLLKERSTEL
Nature of the assay: In vitro inhibition of Prostaglandin G/H synthase in BSV cell line. In kind it is cell-based.

Compound `Oc1c(Cc2ccc(OCc3ccccc3)cc2)ccc2ccccc12` returned an IC50 in assay [1] of 72 nM. Moreover, the Inhibition in assay [2] is given as 12%.
For `Oc1c(Cc2cccc(Cl)c2)ccc2ccccc12`, in that order: 52 nM and 67%.
Consider `CS(=O)(=O)c1ccc(Cc2ccc3ccccc3c2O)cc1`, for which half-maximal inhibition in assay [1] (IC50) was put at 240 nM. In assay [2], this compound had an Inhibition of 0%.
Turning to `Oc1c(Cc2cccc(Br)c2)ccc2ccccc12`, in assay [1], the IC50 amounted to 88 nM. The compound further showed an Inhibition in assay [2] of 55%.
On to `Cc1ccccc1Cc1ccc2ccccc2c1O`, for which the IC50 in assay [1] was 120 nM. Also, the Inhibition in assay [2] was found to be 66%.
Turning to `Cl.Nc1c(Cc2ccccc2)ccc2ccccc12`, the IC50 is 9100 nM in assay [1] and 18000 nM in assay [3]. In assay [2], the Inhibition came out at 35%.
For `Oc1c(Cc2ccc(Cl)cc2)ccc2ccccc12`, the midpoint of inhibition in assay [1], the IC50, lay at 39 nM. In addition, in assay [2], the Inhibition was 66%.
As for `Cc1ccc2ccccc2c1O`, the IC50 in assay [1] came to 130 nM; in assay [3], 3000 nM. The compound further registered an Inhibition in assay [2] of 73%.
In turn, `Cn1cccc1Cc1ccc2ccccc2c1O` displayed an IC50 in assay [1] of 140 nM. The compound further registered an Inhibition in assay [2] of 72%.
For `Cc1ccc(C)c2c(O)c(Cc3ccccc3)ccc12`, in that order: 120 nM and 52%.
For `NS(=O)(=O)c1cc(Cc2ccccc2)c(O)c2ccccc12`, in that order: 9400 nM and 3%.
Consider `Oc1c(Cc2cccs2)ccc2ccccc12`, for which, in assay [1], the IC50 is 60 nM. Further, the Inhibition in assay [2] came to 84%.
In assay [1], `CCOC(=O)c1cc(Cc2ccccc2)c(O)c2ccccc12` returned an IC50 of 160 nM. Besides, in assay [2], the Inhibition came out at 16%.
For `CS(=O)(=O)c1cc(Cc2ccccc2)c(O)c2ccccc12`, in that order: 40000 nM and 15%.
In assay [1], `O=[N+]([O-])c1ccc(Cc2ccc3ccccc3c2O)cc1` returned a half-inhibitory concentration (IC50) of 48 nM. The compound also showed an Inhibition in assay [2] of 58%.
On to `CC(Cc1ccc(O)c(O)c1)C(C)Cc1ccc(O)c(O)c1` (stereo unspecified) [NORDIHYDROGUAIARETIC ACID], for which, in assay [2], the Inhibition is listed as 25%. Moreover, in assay [3], the IC50 worked out at 14000 nM.
For the compound `Oc1c(CCc2ccccc2)ccc2ccccc12`, the midpoint of inhibition in assay [1], the IC50, lay at 140 nM. The Inhibition in assay [2] is 69%.
For `COc1ccc2ccc(Cc3ccccc3)c(O)c2c1`, in that order: 3500 nM and 52%.
For `Oc1c(Cc2ccc(F)cc2)ccc2ccccc12`, in that order: 130 nM and 76%.
For `CCOc1ccc(Cc2ccc3ccccc3c2O)cc1`, in that order: 62 nM and 68%.
`COc1ccc(Cc2ccc3ccccc3c2O)cc1OC` displayed an IC50 in assay [1] of 51 nM. In assay [2], this compound yielded an Inhibition of 60%.
For `Oc1c(Cc2ccccn2)ccc2ccccc12`, in that order: 390 nM and 56%.
For `Oc1c(Cc2ccccc2)cc(-c2ccccc2)c2ccccc12`, in that order: 56 nM and 26%.
For `COc1ccc2c(O)c(Cc3ccccc3)ccc2c1`, in that order: 1900 nM and 76%.
Compound `CSc1ccc(Cc2ccc3ccccc3c2O)cc1` returned an IC50 in assay [1] of 48 nM. Further, the Inhibition in assay [2] amounted to 76%.
For `Cn1ccnc1Cc1ccc2ccccc2c1O`, in that order: 3500 nM and 9%.
On to `Oc1c(Cc2ccc3c(c2)OCO3)ccc2ccccc12`, for which the half-inhibitory concentration (IC50) in assay [1] is 40 nM. This compound also registered an Inhibition in assay [2] of 78%.
Turning to `O=C(c1ccccc1)c1cc(Cc2ccccc2)c(O)c2ccccc12`, half-maximal inhibition in assay [1] (IC50) was put at 54 nM. The same compound came in with an Inhibition in assay [2] of 41%.
For `Oc1c(Cc2cccc(Oc3ccccc3)c2)ccc2ccccc12`, in that order: 83 nM and 60%.
For `Oc1c(Cc2ccncc2)ccc2ccccc12`, in that order: 140 nM and 62%.
For `OC(c1ccccc1)c1ccc2ccccc2c1` (stereo unspecified), in that order: 40000 nM and 16%.
In the case of `Oc1c(Cc2ccco2)ccc2ccccc12`, the IC50 in assay [1] came out at 37 nM. In assay [2], this compound came in with an Inhibition of 84%.
`CCOc1ccccc1Cc1ccc2ccccc2c1O` yielded an IC50 in assay [1] of 570 nM. In assay [2], this compound registered an Inhibition of 51%.
As for `COc1cc(Cc2ccccc2)c(O)c2ccccc12`, in assay [1], the IC50 came to 31 nM. The compound also gave an Inhibition in assay [2] of 69%.
Consider `CC(=O)Oc1c(Cc2ccccc2)ccc2ccccc12`, for which the Inhibition in assay [2] stood at 63%. Besides, the IC50 in assay [3] stood at 240000 nM.
`Cc1ccc(Cc2ccc3ccccc3c2O)cc1` displayed an IC50 in assay [1] of 24 nM. The compound also registered an Inhibition in assay [2] of 79%.
For `O=[N+]([O-])c1cc(Cc2ccccc2)c(O)c2ccccc12`, in that order: 48000 nM and 28%.
For the compound `Cc1cc(C)c2ccc(Cc3ccccc3)c(O)c2c1`, the IC50 in assay [1] was 62 nM. In assay [2], this compound yielded an Inhibition of 44%.
`COc1cccc(Cc2ccc3ccccc3c2O)c1` came in with an IC50 in assay [1] of 110 nM. The compound also returned an Inhibition in assay [2] of 72%.
In turn, `Oc1c(Cc2cccc(C(F)(F)F)c2)ccc2ccccc12` yielded an IC50 in assay [1] of 270 nM. In addition, the Inhibition in assay [2] amounted to 67%.
On to `COc1ccc(Cc2ccc3ccccc3c2O)cc1`, for which inhibition in assay [1] was half-maximal at 75 nM (IC50). Further, the Inhibition in assay [2] came out at 85%.
In assay [1], `O=C(O)c1cc(Cc2ccccc2)c(O)c2ccccc12` yielded an IC50 of 5800 nM. Moreover, in assay [2], the Inhibition stood at 3%.
In assay [1], `CC(=O)c1cc(Cc2ccccc2)c(O)c2ccccc12` returned an IC50 of 510 nM. This compound also registered an Inhibition in assay [2] of 16%.
For `Oc1c(Cc2ccc(Cl)c(Cl)c2)ccc2ccccc12`, in that order: 180 nM and 58%.
Turning to `Cc1cc(Cc2ccccc2)c(O)c2ccccc12`, in assay [1], the IC50 was 20 nM. For the same compound, the Inhibition in assay [2] is on record as 62%.
For `Oc1c(Cc2cccnc2)ccc2ccccc12`, in that order: 230 nM and 46%.
For the compound `COc1cccc2c(O)c(Cc3ccccc3)ccc12`, the IC50 in assay [1] was 100 nM. The compound further returned an Inhibition in assay [2] of 69%.
In assay [1], `Oc1c(Cc2ccc(Br)cc2)ccc2ccccc12` registered an IC50 of 68 nM. Besides, the Inhibition in assay [2] is given as 50%.
`CN(C)c1ccc(Cc2ccc3ccccc3c2O)cc1` yielded an IC50 in assay [1] of 140 nM. This compound displayed an Inhibition in assay [2] of 67%.
Take `COc1cc2ccc(Cc3ccccc3)c(O)c2cc1OC`: the IC50 in assay [1] was determined as 1700 nM. Moreover, in assay [2], the Inhibition is reported as 33%.
In turn, `Oc1c(Cc2ccc3ccccc3c2)ccc2ccccc12` displayed an IC50 in assay [1] of 58 nM. The compound further returned an Inhibition in assay [2] of 52%.
For `Oc1c(Cc2ccccc2)cc(Br)c2ccccc12`, in that order: 77 nM and 33%.

The term IC50 denotes the concentration that gives 50% inhibition. Lower therefore signals higher potency. By Inhibition is commonly meant the share of the control response that was lost under treatment. Read a high Inhibition as a strong effect.
